In ChEMBL document CHEMBL1157817, “2-aminoimidazole amino acids as inhibitors of the binuclear manganese metalloenzyme human arginase I” (J Med Chem, 2010):
Active and inactive are the calls of the source. No cut-off for these calls is given here.

Assays:
Arginase-1 [1] = target: T1, Arginase-1 (Homo sapiens, UniProt P05089); experiment: Inhibition of human recombinant full length arginase 1 expressed in Escherichia coli BL21(DE3) by fixed point assay
T1 sequence (P05089 whole entry): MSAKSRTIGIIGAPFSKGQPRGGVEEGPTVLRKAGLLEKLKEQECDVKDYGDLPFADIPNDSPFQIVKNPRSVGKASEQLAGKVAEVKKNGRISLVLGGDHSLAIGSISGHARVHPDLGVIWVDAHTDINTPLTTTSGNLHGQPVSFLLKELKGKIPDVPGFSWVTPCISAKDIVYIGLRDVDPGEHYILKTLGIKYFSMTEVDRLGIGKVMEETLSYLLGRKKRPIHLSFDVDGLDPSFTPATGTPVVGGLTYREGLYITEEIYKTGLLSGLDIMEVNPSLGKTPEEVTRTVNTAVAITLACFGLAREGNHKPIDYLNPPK

Arginase-1 [2] = target: T1, Arginase-1; experiment: Inhibition of human recombinant full length arginase 1 expressed in Escherichia coli BL21(DE3) by surface plasmon resonance assay
Mus musculus [3] = experiment: Antiinflammatory activity in ovalbumin-sensitized and challenged BALB/c mouse model assessed as attenuation of methacholine-induced maximum total lung resistance at 85 ug/g administered via nebulization 24 hrs after ovalbumin challenge measured after 15 mins; format: functional, organism-based
How it was run: (§1)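 Mice OVA-sensitized, then nebulized 6% OVA in PBS (or PBS alone) 25 min/day on days 14–20. Day 21, 24 h after last challenge: ketamine 50 mg/kg plus xylazine 10 mg/kg, intubated, ventilator-based resistance measured. Baseline resistance re-measured 15 min after drug. Then nebulized methacholine (0–100 mg/mL in PBS) dose-response via ventilator circuit. Maximum R and RN read; means ± SE, n = 12/group.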

Mus musculus [4] = experiment: Antiinflammatory activity in ovalbumin-sensitized and challenged BALB/c mouse model assessed as attenuation of methacholine-induced increase in central airways responsiveness at 85 ug/g administered via nebulization 24 hrs after ovalbumin challenge measured after 15 mins; format: functional, organism-based; how it was run: as §1
Nitric oxide synthase 1 = Nitric oxide synthase 1 (Rattus norvegicus, UniProt P29476); experiment: Inhibition rat recombinant nNOS
[5] = target: T2, Nitric oxide synthase, inducible (Mus musculus, UniProt P29477); experiment: Inhibition of mouse recombinant iNOS
T2 sequence (P29477 whole entry): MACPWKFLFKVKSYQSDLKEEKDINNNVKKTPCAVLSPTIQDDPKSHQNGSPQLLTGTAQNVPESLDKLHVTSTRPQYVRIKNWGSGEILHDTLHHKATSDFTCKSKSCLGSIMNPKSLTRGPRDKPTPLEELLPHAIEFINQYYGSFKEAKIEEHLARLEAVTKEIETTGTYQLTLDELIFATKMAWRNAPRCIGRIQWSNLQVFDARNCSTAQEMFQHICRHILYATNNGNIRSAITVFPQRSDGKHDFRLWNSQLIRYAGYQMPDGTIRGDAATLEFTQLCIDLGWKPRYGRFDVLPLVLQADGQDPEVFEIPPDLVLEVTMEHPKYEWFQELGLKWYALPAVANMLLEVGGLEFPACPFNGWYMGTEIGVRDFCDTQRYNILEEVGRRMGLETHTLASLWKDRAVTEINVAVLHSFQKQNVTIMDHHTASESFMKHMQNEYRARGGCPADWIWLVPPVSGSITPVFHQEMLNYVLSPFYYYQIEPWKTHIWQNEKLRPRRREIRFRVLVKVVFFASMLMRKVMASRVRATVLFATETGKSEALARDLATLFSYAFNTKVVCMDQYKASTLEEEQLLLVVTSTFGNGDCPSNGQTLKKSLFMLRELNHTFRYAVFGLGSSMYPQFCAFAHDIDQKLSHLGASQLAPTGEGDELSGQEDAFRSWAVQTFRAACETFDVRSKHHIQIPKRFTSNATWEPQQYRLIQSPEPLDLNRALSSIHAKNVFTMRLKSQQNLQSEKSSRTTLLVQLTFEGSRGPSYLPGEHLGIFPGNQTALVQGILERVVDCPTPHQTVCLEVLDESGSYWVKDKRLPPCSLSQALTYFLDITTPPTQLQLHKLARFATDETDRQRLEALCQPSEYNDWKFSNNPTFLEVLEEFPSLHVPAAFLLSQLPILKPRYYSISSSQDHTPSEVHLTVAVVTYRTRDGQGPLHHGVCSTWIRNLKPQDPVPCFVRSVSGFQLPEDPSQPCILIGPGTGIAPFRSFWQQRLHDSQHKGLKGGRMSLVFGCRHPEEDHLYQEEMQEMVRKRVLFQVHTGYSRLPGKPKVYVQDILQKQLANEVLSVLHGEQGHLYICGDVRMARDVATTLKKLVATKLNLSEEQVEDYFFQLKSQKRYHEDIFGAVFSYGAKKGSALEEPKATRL

Sequence of Nitric oxide synthase 1 (P29476 whole entry): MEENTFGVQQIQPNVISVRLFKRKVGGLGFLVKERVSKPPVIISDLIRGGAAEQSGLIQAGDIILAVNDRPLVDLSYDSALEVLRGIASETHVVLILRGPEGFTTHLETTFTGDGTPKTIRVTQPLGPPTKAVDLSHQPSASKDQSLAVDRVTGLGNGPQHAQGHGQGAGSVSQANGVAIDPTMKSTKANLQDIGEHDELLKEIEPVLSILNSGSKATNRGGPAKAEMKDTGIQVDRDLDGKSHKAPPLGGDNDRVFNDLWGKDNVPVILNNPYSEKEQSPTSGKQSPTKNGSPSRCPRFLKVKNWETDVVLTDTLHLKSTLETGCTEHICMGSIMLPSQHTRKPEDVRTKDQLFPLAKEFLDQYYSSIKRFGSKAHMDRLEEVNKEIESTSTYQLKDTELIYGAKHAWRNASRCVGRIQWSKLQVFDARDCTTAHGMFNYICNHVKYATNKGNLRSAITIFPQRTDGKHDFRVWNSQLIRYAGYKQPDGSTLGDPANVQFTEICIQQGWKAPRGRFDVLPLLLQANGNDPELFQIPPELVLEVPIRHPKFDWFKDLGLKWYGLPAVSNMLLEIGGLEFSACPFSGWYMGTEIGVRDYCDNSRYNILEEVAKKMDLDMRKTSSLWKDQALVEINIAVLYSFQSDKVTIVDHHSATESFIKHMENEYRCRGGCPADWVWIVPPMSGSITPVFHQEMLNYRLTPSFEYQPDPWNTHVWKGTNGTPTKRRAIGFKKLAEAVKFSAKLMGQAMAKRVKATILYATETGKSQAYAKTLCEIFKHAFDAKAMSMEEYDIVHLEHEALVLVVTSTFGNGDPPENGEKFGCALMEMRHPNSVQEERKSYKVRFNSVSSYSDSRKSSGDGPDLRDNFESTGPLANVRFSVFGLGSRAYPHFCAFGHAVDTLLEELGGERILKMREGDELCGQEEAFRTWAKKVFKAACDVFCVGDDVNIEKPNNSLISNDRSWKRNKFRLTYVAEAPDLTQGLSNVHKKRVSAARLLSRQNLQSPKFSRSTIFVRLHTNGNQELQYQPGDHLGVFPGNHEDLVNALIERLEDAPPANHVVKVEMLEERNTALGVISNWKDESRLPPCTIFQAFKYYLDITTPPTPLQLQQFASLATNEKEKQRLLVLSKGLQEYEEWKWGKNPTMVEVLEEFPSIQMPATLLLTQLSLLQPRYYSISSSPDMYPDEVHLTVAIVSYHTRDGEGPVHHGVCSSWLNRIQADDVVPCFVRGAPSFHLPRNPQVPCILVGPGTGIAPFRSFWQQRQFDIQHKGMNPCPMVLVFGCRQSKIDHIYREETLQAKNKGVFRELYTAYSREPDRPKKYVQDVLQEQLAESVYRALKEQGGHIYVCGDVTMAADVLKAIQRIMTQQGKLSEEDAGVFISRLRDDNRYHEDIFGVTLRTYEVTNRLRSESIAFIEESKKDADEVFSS

Ki (Arginase-1 [1]) [µM] | Kd (Arginase-1 [2]) [µM] | IC50 (Nitric oxide synthase 1) [µM] | IC50 [5] [µM] | Structure (SMILES) | inhibition (Mus musculus [3]) | inhibition (Mus musculus [4])
3600 |  |  |  | Nc1ncc[nH]1 |  | 
500 |  |  |  | N[C@@H](CCCNc1ncc[nH]1)C(=O)O |  | 
4 | 2 | 135 | 480 | Nc1nccn1CCC[C@H](N)C(=O)O | Active | Active
